In ChEMBL document CHEMBL3259681, “Structure-activity relationship refinement and further assessment of 4-phenylquinazoline-2-carboxamide translocator protein ligands as antiproliferative agents in human glioblastoma tumors” (J Med Chem, 2014):
Active and inactive are the calls of the source. The calls are words filed in the database; no cut-off is given here.

Key:
Translocator protein = Translocator protein (Rattus norvegicus, UniProt P16257); assay: Displacement of [3H]PK11195 from TSPO in rat kidney mitochondrial membranes; type: cell membranes
Homo sapiens [1] = species on record: Homo sapiens; assay: Binding affinity to Central-type benzodiazepine receptor (unknown origin)
Homo sapiens [2] = species on record: Homo sapiens; assay: Induction of mitochondrial membrane depolarization in human U-343 MGa cells at 3 uM for 15 mins by cell fluo-analyzer relative to control; type: functional, cell-based
Outline: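 U343 cells were grown at 37 °C and 5% CO₂ in EMEM with 10% FBS, seeded at ~60 × 10³ cells/well and grown 24 h. They were then exposed to the uncoupler as a depolarized positive control. Floating and adherent cells were pooled and stained with MitoPotential dye (20 min, rt), then with 7-AAD (5 min). The Muse cytometer gave % live, depolarized and dead cells.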

Homo sapiens [3] = species on record: Homo sapiens; assay: Induction of mitochondrial membrane depolarization in human U-343 MGa cells at 10 uM after 5 hrs by cell fluo-analyzer relative to control; type: functional, cell-based
Outline: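 U343 cells were seeded ~60 × 10³/well, grown 24 h, then treated 5 h with 10 μM compound; CCCP 3 μM for 15 min served as depolarized control. Floating and adherent cells were pooled and stained with MitoPotential dye for 20 min at rt, then 7-AAD for 5 min. Percent live, depolarized and dead cells was read on a Muse cytometer.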

[4] = Cytotoxicity against human U-343 MGa cells assessed as inhibition of cell survival at 100 uM after 24 hrs by colorimetric viability MTS assay; type: functional
Outline: (§1)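 U343 cells were seeded ~4.5 × 10³/well, grown 24 h, then treated 24 h with 10 nM–100 μM compound; vehicle (DMSO or EtOH) was ≤1%. Viability by MTS conversion relative to control (100%). IC50 was taken as the concentration giving half-maximal survival inhibition. Duplicates, ≥3 experiments, mean ± SEM.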

[5] = target: Translocator protein (Rattus norvegicus) (UniProt P16257); assay: Displacement of [3H]PK11195 from TSPO in rat kidney mitochondrial membranes at 1 uM; type: cell membranes
Outline: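 Competition binding against 0.6 nM [³H]PK11195 in crude rat kidney mitochondrial membranes, 50 mM Tris–HCl pH 7.4. Six compound concentrations spanning 0.05 nM–20 μM, each in triplicate. IC50 from displacement curves, converted to Ki by Cheng–Prusoff. Percent inhibition taken at 1 μM. Values are mean ± SEM of three determinations.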

[6] = target: Vascular endothelial growth factor receptor 2 (Homo sapiens) (UniProt P35968); assay: Inhibition of human KDR kinase at 10 uM
Homo sapiens [7] = species on record: Homo sapiens; assay: Agonist activity at GPCR in human U-343 MGa cell membrane assessed as increase in basal [35S]GTPgamma binding at 100 uM; type: functional, cell membranes
[8] = (§2) Cytotoxicity against human U-343 MGa cells assessed as inhibition of cell survival after 24 hrs by colorimetric viability MTS assay; type: functional, cell-based; outline: as §1
Homo sapiens [9] = species on record: Homo sapiens; assay: as §2; type: functional, cell-based; outline: as §1
[10] = target: Receptor tyrosine-protein kinase erbB-2 (Homo sapiens) (UniProt P04626); assay: Inhibition of human HER2/ErbB2 kinase at 1 uM
[11] = target: Vascular endothelial growth factor receptor 2 (Homo sapiens) (UniProt P35968); assay: Inhibition of human KDR kinase at 1 uM
[12] = target: Tyrosine-protein kinase ABL1 (Homo sapiens) (UniProt P00519); assay: Inhibition of human Abl kinase at 1 uM
[13] = target: Receptor-type tyrosine-protein kinase FLT3 (Homo sapiens) (UniProt P36888); assay: Inhibition of human FLT-3 kinase at 1 uM
Homo sapiens [14] = species on record: Homo sapiens; assay: Agonist activity at GPCR in human U-343 MGa cell membrane assessed as increase in basal [35S]GTPgamma binding at 0.1 nM; type: functional, cell membranes
[15] = target: Receptor tyrosine-protein kinase erbB-2 (Homo sapiens) (UniProt P04626); assay: Inhibition of human HER2/ErbB2 kinase at 10 uM
[16] = target: Epidermal growth factor receptor (Homo sapiens) (UniProt P00533); assay: Inhibition of human EGFR kinase at 1 uM
[17] = target: Protein kinase C beta type (Homo sapiens) (UniProt P05771); assay: Inhibition of human PKCbeta2 at 10 uM
[18] = target: Protein kinase C beta type (Homo sapiens) (UniProt P05771); assay: Inhibition of human PKCbeta1 at 1 uM
[19] = target: Serine/threonine-protein kinase mTOR (Homo sapiens) (UniProt P42345); assay: Inhibition of human mTOR kinase at 1 uM
[20] = target: Vascular endothelial growth factor receptor 1 (Homo sapiens) (UniProt P17948); assay: Inhibition of human FLT-1 kinase at 10 uM
[21] = target: Serine/threonine-protein kinase mTOR (Homo sapiens) (UniProt P42345); assay: Inhibition of human mTOR kinase at 10 uM
[22] = target: Tyrosine-protein kinase ABL1 (Homo sapiens) (UniProt P00519); assay: Inhibition of human Abl kinase at 10 uM
[23] = target: Platelet-derived growth factor receptor beta (Homo sapiens) (UniProt P09619); assay: Inhibition of human PDGFRbeta kinase at 1 uM
[24] = target: Vascular endothelial growth factor receptor 1 (Homo sapiens) (UniProt P17948); assay: Inhibition of human FLT-1 kinase at 1 uM
[25] = target: Receptor-type tyrosine-protein kinase FLT3 (Homo sapiens) (UniProt P36888); assay: Inhibition of human FLT-3 kinase at 10 uM
[26] = target: Protein kinase C beta type (Homo sapiens) (UniProt P05771); assay: Inhibition of human PKCbeta2 at 1 uM
Homo sapiens [27] = species on record: Homo sapiens; assay: Cytotoxicity against human U-343 MGa cells assessed as decrease in cell viability at 50 uM after 24 hrs by colorimetric viability MTS assay; type: functional, cell-based
Outline: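 U343 cells in MEM with 10% FBS were seeded ~4.5 × 10³/well and grown 24 h. They were then exposed 24 h to 50 μM compound in complete medium; DMSO or EtOH vehicle was ≤1%. Viable cells were read by MTS colorimetric conversion as percent of vehicle control. Measurements in duplicate; mean ± SEM of three determinations.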

[28] = target: Epidermal growth factor receptor (Homo sapiens) (UniProt P00533); assay: Inhibition of human EGFR kinase at 10 uM
[29] = target: Proto-oncogene tyrosine-protein kinase receptor Ret (Homo sapiens) (UniProt P07949); assay: Inhibition of human Ret kinase at 1 uM
[30] = target: Platelet-derived growth factor receptor alpha (Homo sapiens) (UniProt P16234); assay: Inhibition of human PDGFRalpha kinase at 10 uM
[31] = target: Proto-oncogene tyrosine-protein kinase receptor Ret (Homo sapiens) (UniProt P07949); assay: Inhibition of human Ret kinase at 10 uM
[32] = target: Mast/stem cell growth factor receptor Kit (Homo sapiens) (UniProt P10721); assay: Inhibition of human c-kit kinase at 1 uM
[33] = target: Mast/stem cell growth factor receptor Kit (Homo sapiens) (UniProt P10721); assay: Inhibition of human c-kit kinase at 10 uM
[34] = target: Platelet-derived growth factor receptor beta (Homo sapiens) (UniProt P09619); assay: Inhibition of human PDGFRbeta kinase at 10 uM
[35] = target: Platelet-derived growth factor receptor alpha (Homo sapiens) (UniProt P16234); assay: Inhibition of human PDGFRalpha kinase at 1 uM
[36] = target: Protein kinase C beta type (Homo sapiens) (UniProt P05771); assay: Inhibition of human PKCbeta1 at 10 uM

Chain of Translocator protein (P16257 whole entry, looked up): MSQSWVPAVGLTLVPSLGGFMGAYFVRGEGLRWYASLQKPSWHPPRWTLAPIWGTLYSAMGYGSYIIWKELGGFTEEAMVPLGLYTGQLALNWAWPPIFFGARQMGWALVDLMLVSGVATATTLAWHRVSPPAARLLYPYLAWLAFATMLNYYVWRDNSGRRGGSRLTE
Chain of Protein kinase C beta type (Homo sapiens) (P05771 2-671 limits assumed): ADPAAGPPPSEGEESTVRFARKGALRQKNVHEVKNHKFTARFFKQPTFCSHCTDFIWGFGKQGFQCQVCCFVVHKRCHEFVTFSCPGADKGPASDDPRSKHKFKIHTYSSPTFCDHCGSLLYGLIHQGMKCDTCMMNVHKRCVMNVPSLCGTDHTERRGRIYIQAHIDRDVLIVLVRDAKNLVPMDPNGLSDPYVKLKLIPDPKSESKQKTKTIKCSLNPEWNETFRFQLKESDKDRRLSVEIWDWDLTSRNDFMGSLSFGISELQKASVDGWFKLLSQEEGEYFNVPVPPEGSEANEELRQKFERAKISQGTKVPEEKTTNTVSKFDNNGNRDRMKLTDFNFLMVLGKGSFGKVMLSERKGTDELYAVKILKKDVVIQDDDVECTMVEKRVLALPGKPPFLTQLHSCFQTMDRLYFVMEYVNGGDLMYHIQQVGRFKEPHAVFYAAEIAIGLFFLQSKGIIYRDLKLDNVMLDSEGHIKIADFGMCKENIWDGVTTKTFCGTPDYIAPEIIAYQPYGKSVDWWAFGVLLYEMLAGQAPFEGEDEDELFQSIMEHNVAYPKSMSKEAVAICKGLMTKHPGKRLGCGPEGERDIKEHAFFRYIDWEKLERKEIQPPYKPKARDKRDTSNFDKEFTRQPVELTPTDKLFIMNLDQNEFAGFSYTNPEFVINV
Chain of Epidermal growth factor receptor (Homo sapiens) (P00533 whole entry): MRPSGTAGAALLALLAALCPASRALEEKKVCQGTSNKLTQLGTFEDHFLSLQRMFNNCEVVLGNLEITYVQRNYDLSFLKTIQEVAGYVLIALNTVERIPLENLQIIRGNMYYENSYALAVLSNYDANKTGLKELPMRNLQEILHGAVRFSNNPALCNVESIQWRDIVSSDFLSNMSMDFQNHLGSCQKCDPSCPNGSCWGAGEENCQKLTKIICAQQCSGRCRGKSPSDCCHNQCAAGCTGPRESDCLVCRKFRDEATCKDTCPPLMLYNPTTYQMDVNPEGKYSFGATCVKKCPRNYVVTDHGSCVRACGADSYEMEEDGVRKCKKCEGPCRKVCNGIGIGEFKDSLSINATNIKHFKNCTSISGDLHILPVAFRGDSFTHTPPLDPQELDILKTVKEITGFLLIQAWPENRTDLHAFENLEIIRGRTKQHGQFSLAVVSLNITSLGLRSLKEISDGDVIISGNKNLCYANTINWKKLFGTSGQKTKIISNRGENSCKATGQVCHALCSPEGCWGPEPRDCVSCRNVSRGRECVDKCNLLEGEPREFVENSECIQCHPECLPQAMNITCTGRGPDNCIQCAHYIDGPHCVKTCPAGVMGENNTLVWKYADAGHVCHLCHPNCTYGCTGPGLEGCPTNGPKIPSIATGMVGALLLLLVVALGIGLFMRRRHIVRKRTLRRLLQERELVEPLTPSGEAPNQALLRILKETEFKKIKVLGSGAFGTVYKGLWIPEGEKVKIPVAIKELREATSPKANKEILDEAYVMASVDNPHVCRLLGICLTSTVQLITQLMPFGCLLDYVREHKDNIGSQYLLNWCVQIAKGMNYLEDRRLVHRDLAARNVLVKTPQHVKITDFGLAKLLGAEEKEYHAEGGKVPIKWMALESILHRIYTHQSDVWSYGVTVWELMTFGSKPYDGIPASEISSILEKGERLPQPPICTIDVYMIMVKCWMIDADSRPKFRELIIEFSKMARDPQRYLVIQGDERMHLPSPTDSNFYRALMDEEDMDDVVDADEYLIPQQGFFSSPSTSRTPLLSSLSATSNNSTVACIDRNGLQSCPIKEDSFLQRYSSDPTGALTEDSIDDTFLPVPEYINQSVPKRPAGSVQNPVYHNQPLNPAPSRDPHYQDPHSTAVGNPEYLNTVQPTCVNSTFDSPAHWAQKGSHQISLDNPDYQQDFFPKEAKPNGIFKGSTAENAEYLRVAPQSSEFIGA
Chain of Receptor tyrosine-protein kinase erbB-2 (Homo sapiens) (P04626 whole entry): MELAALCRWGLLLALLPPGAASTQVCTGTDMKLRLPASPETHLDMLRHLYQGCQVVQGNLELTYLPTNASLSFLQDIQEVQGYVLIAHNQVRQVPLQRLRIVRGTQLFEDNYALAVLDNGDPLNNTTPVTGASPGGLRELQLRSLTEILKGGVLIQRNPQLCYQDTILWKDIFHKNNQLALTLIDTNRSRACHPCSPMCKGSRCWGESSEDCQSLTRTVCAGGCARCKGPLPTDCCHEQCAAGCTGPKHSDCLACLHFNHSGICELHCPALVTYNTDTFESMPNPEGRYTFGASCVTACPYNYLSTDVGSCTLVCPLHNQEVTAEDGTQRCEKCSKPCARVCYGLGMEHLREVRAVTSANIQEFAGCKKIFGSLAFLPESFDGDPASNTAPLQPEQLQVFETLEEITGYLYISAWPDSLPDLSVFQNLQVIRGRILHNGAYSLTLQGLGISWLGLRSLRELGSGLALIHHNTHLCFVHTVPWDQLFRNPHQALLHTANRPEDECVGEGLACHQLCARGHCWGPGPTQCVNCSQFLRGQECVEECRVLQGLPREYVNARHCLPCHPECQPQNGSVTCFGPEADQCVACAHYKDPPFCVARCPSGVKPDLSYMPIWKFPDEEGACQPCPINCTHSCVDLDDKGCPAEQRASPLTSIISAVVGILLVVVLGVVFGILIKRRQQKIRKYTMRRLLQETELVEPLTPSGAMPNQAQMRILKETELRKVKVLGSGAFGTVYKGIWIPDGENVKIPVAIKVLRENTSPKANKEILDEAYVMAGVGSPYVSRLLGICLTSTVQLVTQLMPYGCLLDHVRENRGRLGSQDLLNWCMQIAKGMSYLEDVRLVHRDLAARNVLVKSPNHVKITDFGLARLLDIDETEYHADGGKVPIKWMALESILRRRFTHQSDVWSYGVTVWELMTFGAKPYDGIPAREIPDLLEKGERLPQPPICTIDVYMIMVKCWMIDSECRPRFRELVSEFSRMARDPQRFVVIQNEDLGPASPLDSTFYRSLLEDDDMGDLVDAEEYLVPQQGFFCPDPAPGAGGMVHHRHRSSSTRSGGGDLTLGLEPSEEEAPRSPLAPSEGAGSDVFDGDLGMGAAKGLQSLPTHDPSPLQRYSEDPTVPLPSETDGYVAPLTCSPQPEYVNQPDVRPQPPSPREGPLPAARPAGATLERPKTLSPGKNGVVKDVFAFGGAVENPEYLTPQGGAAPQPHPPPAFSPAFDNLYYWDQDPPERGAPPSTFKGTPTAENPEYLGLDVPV
Chain of Translocator protein (Rattus norvegicus) (P16257 whole entry, looked up): as the sequence (P16257 whole entry, looked up) above
Chain of Proto-oncogene tyrosine-protein kinase receptor Ret (Homo sapiens) (P07949 whole entry): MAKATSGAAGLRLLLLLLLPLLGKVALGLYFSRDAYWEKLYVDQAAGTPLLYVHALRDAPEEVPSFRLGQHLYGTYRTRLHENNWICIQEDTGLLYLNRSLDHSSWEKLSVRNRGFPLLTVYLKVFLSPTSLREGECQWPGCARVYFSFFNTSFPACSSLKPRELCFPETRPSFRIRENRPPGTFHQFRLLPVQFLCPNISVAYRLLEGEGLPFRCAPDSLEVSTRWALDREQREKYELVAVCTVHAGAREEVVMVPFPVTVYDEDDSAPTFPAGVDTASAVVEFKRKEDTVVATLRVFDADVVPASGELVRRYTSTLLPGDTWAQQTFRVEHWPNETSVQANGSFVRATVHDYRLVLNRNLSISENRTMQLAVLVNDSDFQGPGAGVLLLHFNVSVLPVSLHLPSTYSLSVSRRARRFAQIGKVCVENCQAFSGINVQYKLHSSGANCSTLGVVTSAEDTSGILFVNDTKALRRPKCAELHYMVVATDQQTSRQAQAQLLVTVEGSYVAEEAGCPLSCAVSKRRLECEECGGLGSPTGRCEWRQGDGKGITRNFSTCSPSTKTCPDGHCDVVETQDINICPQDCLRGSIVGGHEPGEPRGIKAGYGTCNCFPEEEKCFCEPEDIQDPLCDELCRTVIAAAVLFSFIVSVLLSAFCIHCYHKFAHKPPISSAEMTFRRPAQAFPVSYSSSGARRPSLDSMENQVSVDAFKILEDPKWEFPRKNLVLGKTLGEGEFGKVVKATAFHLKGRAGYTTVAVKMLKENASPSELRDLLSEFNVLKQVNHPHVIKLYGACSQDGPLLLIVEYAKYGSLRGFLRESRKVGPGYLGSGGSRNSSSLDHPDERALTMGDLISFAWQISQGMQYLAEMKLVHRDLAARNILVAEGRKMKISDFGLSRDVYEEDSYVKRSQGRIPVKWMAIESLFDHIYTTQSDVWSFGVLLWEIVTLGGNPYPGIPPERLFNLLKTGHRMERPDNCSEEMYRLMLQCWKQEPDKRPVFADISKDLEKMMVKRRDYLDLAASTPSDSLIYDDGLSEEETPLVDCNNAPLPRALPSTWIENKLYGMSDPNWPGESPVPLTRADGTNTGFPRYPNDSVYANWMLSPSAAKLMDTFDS

CCN(Cc1ccccc1)C(=O)c1nc(-c2ccc(F)cc2)c2ccccc2n1
Ki (Translocator protein): 1.68 nM

CCOC(=O)c1ccc(CN(CC)C(=O)c2nc(-c3ccccc3)c3ccccc3n2)cc1
Ki (Translocator protein): 3.65 nM

CCCCCCN(CCCCCC)C(=O)c1nc(-c2ccccc2Cl)c2ccccc2n1
Activity (Homo sapiens [1]): inactive

CCN(Cc1ccc(C)cc1)C(=O)c1nc(-c2ccccc2F)c2ccccc2n1
Ki (Translocator protein): 0.6 nM

CCN(Cc1ccccc1)C(=O)c1nc(-c2ccc(Cl)cc2)c2ccccc2n1
Ki (Translocator protein): 0.762 nM

CCC(C)N(C)C(=O)c1nc(-c2ccccc2)c2cc(Cl)ccc2n1 (stereo not given)
Activity (Homo sapiens [1]): inactive

CCC(C)N(C)C(=O)c1nc(-c2ccc(Cl)cc2)c2ccccc2n1 (stereo not given)
Activity (Homo sapiens [1]): inactive

N#CC(C#N)=NNc1cccc(Cl)c1
Activity (Homo sapiens [2]): Active

CCCCCCN(CCCCCC)C(=O)c1nc(-c2ccc(Cl)cc2)c2ccccc2n1
Activity (Homo sapiens [1]): inactive

CCCCCN(CCCCC)C(=O)c1nc(-c2ccccc2)c2ccccc2n1
Activity (Homo sapiens [1]): inactive

CCC(C)N(C)C(=O)c1cc2ccccc2c(-c2ccccc2Cl)n1 (stereo not given) [PK-11195]
Activity (Homo sapiens [3]): Active | inhibition at 100 µM [4]: 40%

CN(Cc1ccccc1)C(=O)c1nc(-c2ccccc2F)c2ccccc2n1
Ki (Translocator protein): 1.11 nM

CCN(Cc1ccccc1)C(=O)c1nc(-c2ccccc2F)c2ccccc2n1
Ki (Translocator protein): 0.888 nM

CCN(Cc1ccc(OC)cc1)C(=O)c1nc(-c2ccccc2)c2ccccc2n1
Ki (Translocator protein): 2.77 nM

CCN(Cc1ccccc1)C(=O)c1nc(-c2ccccc2)c2ccccc2n1
Ki (Translocator protein): 1.13 nM

CCN(Cc1ccccc1)C(=O)c1nc(-c2ccccc2)c2cc(Cl)ccc2n1
Ki (Translocator protein): 24.3 nM

O=C(NCc1ccccc1)c1nc(-c2ccccc2Cl)c2ccccc2n1
inhibition [5]: 16%

CCN(Cc1ccc(C)cc1)C(=O)c1nc(-c2ccccc2)c2ccccc2n1
Ki (Translocator protein): 2.57 nM

CN(Cc1ccccc1)C(=O)c1nc(-c2ccccc2)c2ccccc2n1
Ki (Translocator protein): 3.99 nM

CN(Cc1ccccc1)C(=O)c1nc(-c2ccc(Cl)cc2)c2ccccc2n1
Ki (Translocator protein): 6.12 nM

CCN(Cc1ccc(C(=O)O)cc1)C(=O)c1nc(-c2ccccc2)c2ccccc2n1
Ki (Translocator protein): 719 nM

CCN(Cc1ccc(C)cc1)C(=O)c1nc(-c2ccccc2Cl)c2ccccc2n1
inhibition [6]: inactive | Activity (Homo sapiens [7]): inactive | IC50 [8]: 15100 nM | inhibition (Homo sapiens [9]): Dose-dependent effect | inhibition [10]: inactive | Activity (Homo sapiens [3]): Active | inhibition [11]: inactive | inhibition [12]: inactive | inhibition [13]: inactive | Activity (Homo sapiens [14]): inactive | inhibition [15]: inactive | inhibition [16]: inactive | inhibition [17]: inactive | inhibition [18]: inactive | inhibition [19]: inactive | inhibition [20]: inactive | inhibition [21]: inactive | inhibition [22]: inactive | inhibition [23]: inactive | inhibition [24]: inactive | inhibition [25]: inactive | inhibition [26]: inactive | inhibition (Homo sapiens [27]): Active | inhibition [28]: inactive | inhibition [29]: inactive | inhibition [30]: inactive | inhibition [31]: inactive | inhibition [32]: inactive | Ki (Translocator protein): 0.489 nM | inhibition [33]: inactive | inhibition [34]: inactive | inhibition [35]: inactive | inhibition [36]: inactive

O=C(NCc1ccccc1)c1nc(-c2ccccc2)c2ccccc2n1
inhibition [5]: 41%

CCN(Cc1ccccc1)C(=O)c1nc(-c2ccc(C)cc2)c2ccccc2n1
Ki (Translocator protein): 1.49 nM

CCCCN(CCCC)C(=O)c1nc(-c2ccccc2)c2ccccc2n1
Activity (Homo sapiens [1]): inactive

CCC(C)N(C)C(=O)c1nc(-c2ccccc2Cl)c2ccccc2n1 (stereo not given)
Activity (Homo sapiens [1]): inactive

CN(Cc1ccccc1)C(=O)c1cc2ccccc2c(-c2ccccc2Cl)n1
Ki (Translocator protein): 0.442 nM

CCCCCCN(CCCCCC)C(=O)c1nc(-c2ccccc2)c2cc(Cl)ccc2n1
Activity (Homo sapiens [1]): inactive

CCN(Cc1ccc(O)cc1)C(=O)c1nc(-c2ccccc2)c2ccccc2n1
Ki (Translocator protein): 8.76 nM

CCN(Cc1ccc([N+](=O)[O-])cc1)C(=O)c1nc(-c2ccccc2)c2ccccc2n1
Ki (Translocator protein): 4.2 nM

CCCCCCN(CCCCCC)C(=O)c1nc(-c2ccccc2)c2ccccc2n1
IC50 [8]: 17700 nM | inhibition (Homo sapiens [9]): Dose-dependent effect | Activity (Homo sapiens [3]): Active | inhibition (Homo sapiens [27]): Active | Activity (Homo sapiens [1]): inactive

CCC(C)N(C)C(=O)c1nc(-c2ccccc2)c2ccccc2n1 (stereo not given)
Activity (Homo sapiens [1]): inactive

CCN(Cc1ccccc1)C(=O)c1nc(-c2ccccc2Cl)c2ccccc2n1
Ki (Translocator protein): 0.235 nM
